The species entered for assay [1] is Homo sapiens. Description: Selectivity index, ratio of Ki for inhibition of human CA4 to Ki for inhibition of human CA12. An outline of the steps: (§1)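 Ratio of Ki values. Each Ki came from stopped-flow CA-catalysed CO2 hydration with recombinant in-house hCA isoforms, phenol red 0.2 mM read at 557 nm, 20 mM Hepes pH 7.5, 20 mM Na2SO4, and CO2 1.7–17 mM. Inhibitor and enzyme were preincubated 15 min at room temperature. Initial rates, less the uncatalysed rate, were fit by nonlinear least squares with Cheng–Prusoff. Mean of ≥3 determinations.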

Assay [2] is filed under the species Homo sapiens. Description: Selectivity index, ratio of Ki for inhibition of human CA1 to Ki for inhibition of human CA2. An outline of the steps: as §1
The species named for assay [3] is Homo sapiens. Description: Selectivity index, ratio of Ki for inhibition of human CA1 to Ki for inhibition of human CA4. An outline of the steps:
as §1

The target in the next assay is Carbonic anhydrase 2 (Homo sapiens, UniProt P00918). Description: Inhibition of human CA2 preincubated for 15 mins by stopped-flow CO2 hydration kinetic assay based Cheng-Prusoff equation analysis.
The next assay has as its target Carbonic anhydrase 1 (Homo sapiens, UniProt P00915). Description: Inhibition of human CA1 preincubated for 15 mins by stopped-flow CO2 hydration kinetic assay based Cheng-Prusoff equation analysis.
The next assay addresses Carbonic anhydrase 4 (Homo sapiens, UniProt P22748). Kind of assay: Inhibition of human CA4 preincubated for 15 mins by stopped-flow CO2 hydration kinetic assay based Cheng-Prusoff equation analysis.
The species entered for assay [4] is Homo sapiens. Kind of assay: Selectivity index, ratio of Ki for inhibition of human CA2 to Ki for inhibition of human CA4. In a few lines:
as §1

The species entered for assay [5] is Homo sapiens. Kind of assay: Selectivity index, ratio of Ki for inhibition of human CA1 to Ki for inhibition of human CA12. In a few lines: as §1
The species named for assay [6] is Homo sapiens. Kind of assay: Selectivity index, ratio of Ki for inhibition of human CA2 to Ki for inhibition of human CA12. An outline of the steps:
as §1

The next assay concerns the target Carbonic anhydrase 12 (Homo sapiens, UniProt O43570). Kind of assay: Inhibition of human CA12 preincubated for 15 mins by stopped-flow CO2 hydration kinetic assay based Cheng-Prusoff equation analysis.

Carbonic anhydrase 1, sequence (P00915 whole entry): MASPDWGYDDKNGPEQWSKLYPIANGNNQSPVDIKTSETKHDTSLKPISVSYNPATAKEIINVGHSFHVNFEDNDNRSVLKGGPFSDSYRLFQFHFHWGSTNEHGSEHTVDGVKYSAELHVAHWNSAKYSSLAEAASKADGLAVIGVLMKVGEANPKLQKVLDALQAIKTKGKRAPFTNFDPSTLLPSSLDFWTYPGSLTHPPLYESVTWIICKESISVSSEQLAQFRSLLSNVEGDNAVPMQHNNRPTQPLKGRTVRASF
Carbonic anhydrase 12, sequence (O43570 whole entry): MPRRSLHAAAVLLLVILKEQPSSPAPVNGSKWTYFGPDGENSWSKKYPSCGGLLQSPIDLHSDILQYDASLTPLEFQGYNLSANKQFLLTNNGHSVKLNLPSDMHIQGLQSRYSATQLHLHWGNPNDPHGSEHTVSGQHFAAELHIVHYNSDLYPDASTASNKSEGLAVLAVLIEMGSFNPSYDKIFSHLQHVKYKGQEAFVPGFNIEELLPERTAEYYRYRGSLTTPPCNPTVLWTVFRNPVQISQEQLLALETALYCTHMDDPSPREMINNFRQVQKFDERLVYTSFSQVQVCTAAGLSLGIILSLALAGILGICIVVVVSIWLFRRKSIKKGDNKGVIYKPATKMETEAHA
Carbonic anhydrase 4, sequence (P22748 whole entry): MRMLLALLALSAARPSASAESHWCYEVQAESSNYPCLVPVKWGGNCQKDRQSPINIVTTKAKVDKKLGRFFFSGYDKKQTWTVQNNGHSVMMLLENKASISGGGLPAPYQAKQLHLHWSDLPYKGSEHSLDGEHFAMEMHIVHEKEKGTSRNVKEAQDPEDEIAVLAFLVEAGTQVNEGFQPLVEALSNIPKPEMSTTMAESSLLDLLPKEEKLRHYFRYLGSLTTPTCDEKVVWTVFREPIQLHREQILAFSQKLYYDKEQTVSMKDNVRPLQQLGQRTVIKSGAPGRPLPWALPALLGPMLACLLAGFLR

Take `NS(=O)(=O)c1ccc(CCNCc2ccc3ccccc3c2)cc1`: the Ratio Ki in the assay listed under Homo sapiens [1] stood at 79.5; in the assay filed under Homo sapiens [2], 5.3; in the assay listed under Homo sapiens [3], 0.07; in the assay listed under Homo sapiens [4], 0.01; in the assay listed under Homo sapiens [5], 5.8; in the assay filed under Homo sapiens [6], 1.1. For the same compound, the Ki – broadly, the equilibrium dissociation constant of an inhibitor or competing ligand from its target – at Carbonic anhydrase 2 turned out to be 87.1 nM; at Carbonic anhydrase 1 it was 458 nM; at Carbonic anhydrase 4, 6.25 µM; at Carbonic anhydrase 12 it was 78.6 nM.
`CCCCCCN(CCCCCC)CCC(=O)N(CCc1ccccc1)CCc1ccc(S(N)(=O)=O)cc1`: the Ratio Ki worked out at 54.6 in the assay filed under Homo sapiens [1]; 0.7 in the assay filed under Homo sapiens [2]; 0.2 in the assay listed under Homo sapiens [3]; 0.2 in the assay filed under Homo sapiens [4]; 8.3 in the assay listed under Homo sapiens [5]; 12.5 in the assay listed under Homo sapiens [6]. Also, the Ki on Carbonic anhydrase 2 stood at 781 nM; at Carbonic anhydrase 1, 518 nM; at Carbonic anhydrase 4 it was 3.41 µM; on Carbonic anhydrase 12 it was 62.5 nM.
As for `CCCCCCN(CCCCCC)CC(=O)N(CCc1ccc(S(N)(=O)=O)cc1)Cc1ccccc1`, the Ratio Ki is above 108 in the assay listed under Homo sapiens [1]; 3.7 in the assay filed under Homo sapiens [2]; below 0.09 in the assay filed under Homo sapiens [3]; below 0.02 in the assay listed under Homo sapiens [4]; 9.5 in the assay filed under Homo sapiens [5]; 2.5 in the assay filed under Homo sapiens [6]. Also, the Ki was 237 nM at Carbonic anhydrase 2, 879 nM on Carbonic anhydrase 1, above 10 µM on Carbonic anhydrase 4 and 92.8 nM on Carbonic anhydrase 12.
`CCN(CC(=O)N(CCc1ccc(S(N)(=O)=O)cc1)Cc1ccccc1)Cc1ccccc1`: the Ratio Ki in the assay listed under Homo sapiens [1] is above 121; in the assay filed under Homo sapiens [2], 10.7; in the assay listed under Homo sapiens [3], below 0.4; in the assay listed under Homo sapiens [4] it was below 0.04; in the assay listed under Homo sapiens [5], 51; in the assay filed under Homo sapiens [6], 4.7. The Ki at Carbonic anhydrase 2 was 392 nM; at Carbonic anhydrase 1 it was 4210 nM; on Carbonic anhydrase 4, above 10 µM; at Carbonic anhydrase 12, 82.6 nM.
For the compound `NS(=O)(=O)c1ccc(CCNCc2ccc(F)cc2)cc1`, the Ratio Ki in the assay listed under Homo sapiens [1] came to 19.9; in the assay listed under Homo sapiens [2] it was 1.4; in the assay filed under Homo sapiens [3], 0.09; in the assay listed under Homo sapiens [4] it was 0.06; in the assay filed under Homo sapiens [5] it was 1.9; in the assay listed under Homo sapiens [6], 1.3. The Ki came to 78.5 nM on Carbonic anhydrase 2, 113 nM at Carbonic anhydrase 1, 1.2 µM on Carbonic anhydrase 4 and 60.1 nM on Carbonic anhydrase 12.
For the compound `NCCCN(CCc1ccccc1)CC(=O)N(CCc1ccccc1)CCc1ccc(S(N)(=O)=O)cc1`, the Ratio Ki in the assay filed under Homo sapiens [1] came out at 25.7; in the assay filed under Homo sapiens [2], 0.7; in the assay listed under Homo sapiens [3], 0.1; in the assay listed under Homo sapiens [4], 0.2; in the assay listed under Homo sapiens [5], 2.9; in the assay listed under Homo sapiens [6], 4.4. Also, the Ki at Carbonic anhydrase 2 is 367 nM; on Carbonic anhydrase 1 it was 242 nM; on Carbonic anhydrase 4, 2.15 µM; at Carbonic anhydrase 12, 83.7 nM.
For the compound `NCCCN(CCc1ccccc1)CC(=O)N(CCc1ccc(S(N)(=O)=O)cc1)Cc1ccc2ccccc2c1`, the Ratio Ki in the assay filed under Homo sapiens [1] was 78; in the assay filed under Homo sapiens [2], 90.5; in the assay listed under Homo sapiens [3] it was 0.6; in the assay filed under Homo sapiens [4], 0.007; in the assay listed under Homo sapiens [5], 48.3; in the assay listed under Homo sapiens [6], 0.5. Besides, the Ki is 5.6 nM at Carbonic anhydrase 2, 507 nM at Carbonic anhydrase 1, 0.819 µM at Carbonic anhydrase 4 and 10.5 nM at Carbonic anhydrase 12.
As for `CCCCCCN(CCCCCC)CCC(=O)N(CCc1ccc(S(N)(=O)=O)cc1)Cc1ccco1`, the Ratio Ki amounted to 325 in the assay listed under Homo sapiens [1]; 3.6 in the assay filed under Homo sapiens [2]; 0.07 in the assay filed under Homo sapiens [3]; 0.02 in the assay listed under Homo sapiens [4]; 22.7 in the assay filed under Homo sapiens [5]; 6.2 in the assay listed under Homo sapiens [6]. Further, the Ki at Carbonic anhydrase 2 was 60.4 nM; at Carbonic anhydrase 1, 220 nM; on Carbonic anhydrase 4, 3.15 µM; on Carbonic anhydrase 12, 9.7 nM.
In the case of `CCCCCCCCN(CCCCCCCC)CC(=O)N(CCc1ccc(S(N)(=O)=O)cc1)Cc1ccccc1`, the Ratio Ki was above 101 in the assay listed under Homo sapiens [1]; 1.1 in the assay listed under Homo sapiens [2]; below 0.09 in the assay filed under Homo sapiens [3]; below 0.08 in the assay filed under Homo sapiens [4]; 9.5 in the assay filed under Homo sapiens [5]; 8.5 in the assay listed under Homo sapiens [6]. In addition, the Ki on Carbonic anhydrase 2 is 844 nM; at Carbonic anhydrase 1, 947 nM; at Carbonic anhydrase 4, above 10 µM; on Carbonic anhydrase 12 it was 99.4 nM.
Consider `CCCCCCN(CCCCCC)CC(=O)N(CCC(=O)O)CCc1ccc(S(N)(=O)=O)cc1`, for which the Ratio Ki in the assay filed under Homo sapiens [1] worked out at 4.6; in the assay filed under Homo sapiens [2], 0.5; in the assay listed under Homo sapiens [3] it was 6.2; in the assay filed under Homo sapiens [4] it was 12.8; in the assay listed under Homo sapiens [5], 28.8; in the assay filed under Homo sapiens [6] it was 59.2. Moreover, the inhibition constant Ki on Carbonic anhydrase 2 worked out at 586 nM; at Carbonic anhydrase 1, 286 nM; on Carbonic anhydrase 4, 0.0458 µM; on Carbonic anhydrase 12 it was 9.9 nM.
`NS(=O)(=O)c1ccc(CCNCc2ccc([N+](=O)[O-])cc2)cc1`: the Ratio Ki in the assay listed under Homo sapiens [1] came to 21.4; in the assay filed under Homo sapiens [2], 1.9; in the assay listed under Homo sapiens [3], 0.1; in the assay listed under Homo sapiens [4], 0.07; in the assay listed under Homo sapiens [5], 2.9; in the assay filed under Homo sapiens [6] it was 1.6. For the same compound, the Ki was found to be 121 nM on Carbonic anhydrase 2, 224 nM at Carbonic anhydrase 1, 1.69 µM at Carbonic anhydrase 4 and 77.4 nM at Carbonic anhydrase 12.
With `N#CCCN(CCc1ccccc1)CC(=O)N(CCc1ccc(S(N)(=O)=O)cc1)Cc1ccc([N+](=O)[O-])cc1`, the Ratio Ki in the assay filed under Homo sapiens [1] amounted to 27.1; in the assay filed under Homo sapiens [2] it was 1.5; in the assay filed under Homo sapiens [3], 0.2; in the assay listed under Homo sapiens [4], 0.1; in the assay listed under Homo sapiens [5], 4.6; in the assay filed under Homo sapiens [6] it was 3. In addition, the Ki at Carbonic anhydrase 2 worked out at 264 nM; on Carbonic anhydrase 1 it was 408 nM; at Carbonic anhydrase 4, 2.42 µM; at Carbonic anhydrase 12, 89.5 nM.
On to `CCCCCCN(CCCCCC)CC(=O)N(CCc1ccc(S(N)(=O)=O)cc1)Cc1ccc2ccccc2c1`, for which the Ratio Ki in the assay listed under Homo sapiens [1] is above 162; in the assay filed under Homo sapiens [2], 0.1; in the assay filed under Homo sapiens [3], below 0.05; in the assay listed under Homo sapiens [4], below 0.5; in the assay listed under Homo sapiens [5] it was 8.8; in the assay filed under Homo sapiens [6] it was 74. In addition, the Ki at Carbonic anhydrase 2 was 4560 nM; at Carbonic anhydrase 1, 541 nM; at Carbonic anhydrase 4 it was above 10 µM; on Carbonic anhydrase 12, 61.7 nM.
As to `CCCCCN(CCCCC)CC(=O)N(CCc1ccc(S(N)(=O)=O)cc1)Cc1ccccc1`, the Ratio Ki was above 144 in the assay filed under Homo sapiens [1]; 4.1 in the assay filed under Homo sapiens [2]; below 0.05 in the assay filed under Homo sapiens [3]; below 0.01 in the assay filed under Homo sapiens [4]; 7.3 in the assay listed under Homo sapiens [5]; 1.8 in the assay filed under Homo sapiens [6]. Moreover, the Ki was 124 nM on Carbonic anhydrase 2, 506 nM at Carbonic anhydrase 1, above 10 µM at Carbonic anhydrase 4 and 69.4 nM on Carbonic anhydrase 12.
With `CCCCCCN(CCCCCC)CCC(=O)N(CCc1ccc(S(N)(=O)=O)cc1)Cc1ccccc1`, the Ratio Ki in the assay listed under Homo sapiens [1] came to 44.4; in the assay filed under Homo sapiens [2] it was 0.5; in the assay filed under Homo sapiens [3], 0.09; in the assay filed under Homo sapiens [4], 0.2; in the assay listed under Homo sapiens [5], 4; in the assay listed under Homo sapiens [6] it was 7.4. Besides, the Ki on Carbonic anhydrase 2 stood at 578 nM; at Carbonic anhydrase 1 it was 308 nM; at Carbonic anhydrase 4 it was 3.46 µM; on Carbonic anhydrase 12, 77.8 nM.
Regarding `NS(=O)(=O)c1ccc(CCNCc2ccco2)cc1`, the Ratio Ki in the assay filed under Homo sapiens [1] worked out at 28.6; in the assay filed under Homo sapiens [2], 1.1; in the assay filed under Homo sapiens [3], 0.04; in the assay filed under Homo sapiens [4] it was 0.04; in the assay listed under Homo sapiens [5] it was 1.2; in the assay filed under Homo sapiens [6], 1.1. Further, the Ki at Carbonic anhydrase 2 amounted to 62.8 nM; on Carbonic anhydrase 1, 68.4 nM; at Carbonic anhydrase 4, 1.58 µM; at Carbonic anhydrase 12, 55.4 nM.
For `NS(=O)(=O)c1ccc(CCNCCc2ccccc2)cc1`, the Ratio Ki in the assay listed under Homo sapiens [1] amounted to 34.4; in the assay filed under Homo sapiens [2], 3.1; in the assay filed under Homo sapiens [3], 0.08; in the assay listed under Homo sapiens [4] it was 0.02; in the assay listed under Homo sapiens [5], 2.7; in the assay filed under Homo sapiens [6] it was 0.9. Further, the Ki at Carbonic anhydrase 2 turned out to be 89.1 nM; on Carbonic anhydrase 1 it was 278 nM; at Carbonic anhydrase 4, 3.59 µM; on Carbonic anhydrase 12 it was 104 nM.
Consider `NS(=O)(=O)c1ccc(CCN(Cc2ccccc2)C(=O)CN(Cc2ccccc2)Cc2ccccc2)cc1`, for which the Ratio Ki in the assay listed under Homo sapiens [1] is above 101; in the assay filed under Homo sapiens [2], 2.1; in the assay listed under Homo sapiens [3] it was below 0.09; in the assay listed under Homo sapiens [4] it was below 0.04; in the assay filed under Homo sapiens [5], 8.8. The Ki at Carbonic anhydrase 2 was 412 nM; at Carbonic anhydrase 1, 866 nM; on Carbonic anhydrase 4, above 10 µM; on Carbonic anhydrase 12 it was 98.8 nM.
For the compound `NS(=O)(=O)c1ccc(CCNCc2ccccc2)cc1`, the Ki worked out at 2.85 µM at Carbonic anhydrase 4 and 65.4 nM on Carbonic anhydrase 12.
Turning to `N#CCCN(CCc1ccccc1)CC(=O)N(CCc1ccc(S(N)(=O)=O)cc1)Cc1ccc2ccccc2c1`, the Ratio Ki in the assay listed under Homo sapiens [1] was 58.8; in the assay filed under Homo sapiens [2], 2.8; in the assay listed under Homo sapiens [3], 0.2; in the assay filed under Homo sapiens [5], 10.5; in the assay filed under Homo sapiens [6] it was 3.8. For the same compound, the Ki on Carbonic anhydrase 2 was 248 nM; on Carbonic anhydrase 1, 685 nM; at Carbonic anhydrase 4, 3.81 µM; on Carbonic anhydrase 12 it was 64.9 nM.

(Values after ChEMBL document CHEMBL4613327, “Sulfonamide Inhibitors of Human Carbonic Anhydrases Designed through a Three-Tails Approach: Improving Ligand/Isoform Matching and Selectivity of Action” (J Med Chem, 2020).)
